From ChEMBL document CHEMBL1800057, “Discovery of dual inducible/neuronal nitric oxide synthase (iNOS/nNOS) inhibitor development candidate 4-((2-cyclobutyl-1H-imidazo[4,5-b]pyrazin-1-yl)methyl)-7,8-difluoroquinolin-2(1H)-one (KD7332) part 2: identification of a novel, potent, and selective series of benzimidazole-quinolinone …” (J Med Chem, 2010)

What was measured:
[1] = Cmax in mouse at 3 mg/kg, iv and 10 mg/kg, po; assay type: ADME, organism-based; details: in vivo
[2] = AUC in mouse at 3 mg/kg, iv and 10 mg/kg, po; assay type: ADME, organism-based; details: plasma
[3] = Half life in mouse at 10 mg/kg, po; assay type: ADME, organism-based; design: dose 10 mg/kg, route oral; details: in vivo
[4] = target: Nitric oxide synthase, inducible (Homo sapiens, UniProt P35228); assay: Inhibition of human iNOS expressed in HEK293 cells assessed as inhibition of nitric oxide production after 18 hrs using 2,3-diaminonaphthalene by fluorescence assay; assay type: cell-based
Sequence of Nitric oxide synthase, inducible (Homo sapiens, UniProt P35228) (P35228 whole entry): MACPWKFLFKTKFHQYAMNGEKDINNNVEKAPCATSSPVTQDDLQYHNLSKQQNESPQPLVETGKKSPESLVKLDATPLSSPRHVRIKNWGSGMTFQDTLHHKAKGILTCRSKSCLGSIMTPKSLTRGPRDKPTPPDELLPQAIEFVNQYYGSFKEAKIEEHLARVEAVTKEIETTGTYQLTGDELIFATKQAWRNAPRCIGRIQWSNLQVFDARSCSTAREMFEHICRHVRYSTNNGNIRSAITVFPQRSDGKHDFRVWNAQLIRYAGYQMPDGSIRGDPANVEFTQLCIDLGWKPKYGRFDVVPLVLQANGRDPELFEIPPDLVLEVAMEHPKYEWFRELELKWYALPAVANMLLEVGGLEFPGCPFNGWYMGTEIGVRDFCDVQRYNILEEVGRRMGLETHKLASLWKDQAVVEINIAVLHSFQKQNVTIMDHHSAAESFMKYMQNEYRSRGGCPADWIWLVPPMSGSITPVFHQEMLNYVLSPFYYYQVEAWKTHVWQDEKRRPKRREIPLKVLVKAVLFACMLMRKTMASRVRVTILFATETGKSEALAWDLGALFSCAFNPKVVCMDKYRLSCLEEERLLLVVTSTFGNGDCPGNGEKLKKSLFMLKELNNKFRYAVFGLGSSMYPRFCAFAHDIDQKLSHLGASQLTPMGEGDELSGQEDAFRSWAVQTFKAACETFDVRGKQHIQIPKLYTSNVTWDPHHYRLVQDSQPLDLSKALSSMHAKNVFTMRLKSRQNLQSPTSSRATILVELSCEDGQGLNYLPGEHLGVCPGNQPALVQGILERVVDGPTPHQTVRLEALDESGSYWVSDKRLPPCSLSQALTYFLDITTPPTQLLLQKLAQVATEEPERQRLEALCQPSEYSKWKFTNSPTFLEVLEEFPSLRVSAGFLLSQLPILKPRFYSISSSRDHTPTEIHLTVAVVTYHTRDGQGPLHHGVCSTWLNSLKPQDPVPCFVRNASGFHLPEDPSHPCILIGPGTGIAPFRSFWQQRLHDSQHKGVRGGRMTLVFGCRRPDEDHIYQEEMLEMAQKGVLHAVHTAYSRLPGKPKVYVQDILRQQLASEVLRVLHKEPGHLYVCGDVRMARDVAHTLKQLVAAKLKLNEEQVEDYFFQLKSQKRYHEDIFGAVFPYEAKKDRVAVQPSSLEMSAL
Summary of the method: (§1)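 HEK293 cells grown to ~70% confluence in DMEM/10% FBS with pen/strep, transiently transfected with 10 μg human or murine iNOS plasmid plus Fugene 6 for 4 h at 37 °C, 10% CO2. Cells replated at 5e5 cells/mL and dosed with compound at once; 1400W (100 μM final) as positive control. After 18 h, DAN (10 μg/mL final) in HCl (0.1 N final) added for 20 min at room temperature. Fluorescence read after NaOH (0.12 N final).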

Nitric oxide synthase 1 [5] = target: T1, Nitric oxide synthase 1 (Homo sapiens, UniProt P29475); assay: Inhibition of human nNOS expressed in HEK293 cells assessed as inhibition ionomycin induced nitric oxide production incubated for 24 hrs measured after 18 hrs of ionomycin challenge using 2,3-diaminonaphthalene by fluorescence assay; assay type: cell-based
T1 sequence (P29475 whole entry): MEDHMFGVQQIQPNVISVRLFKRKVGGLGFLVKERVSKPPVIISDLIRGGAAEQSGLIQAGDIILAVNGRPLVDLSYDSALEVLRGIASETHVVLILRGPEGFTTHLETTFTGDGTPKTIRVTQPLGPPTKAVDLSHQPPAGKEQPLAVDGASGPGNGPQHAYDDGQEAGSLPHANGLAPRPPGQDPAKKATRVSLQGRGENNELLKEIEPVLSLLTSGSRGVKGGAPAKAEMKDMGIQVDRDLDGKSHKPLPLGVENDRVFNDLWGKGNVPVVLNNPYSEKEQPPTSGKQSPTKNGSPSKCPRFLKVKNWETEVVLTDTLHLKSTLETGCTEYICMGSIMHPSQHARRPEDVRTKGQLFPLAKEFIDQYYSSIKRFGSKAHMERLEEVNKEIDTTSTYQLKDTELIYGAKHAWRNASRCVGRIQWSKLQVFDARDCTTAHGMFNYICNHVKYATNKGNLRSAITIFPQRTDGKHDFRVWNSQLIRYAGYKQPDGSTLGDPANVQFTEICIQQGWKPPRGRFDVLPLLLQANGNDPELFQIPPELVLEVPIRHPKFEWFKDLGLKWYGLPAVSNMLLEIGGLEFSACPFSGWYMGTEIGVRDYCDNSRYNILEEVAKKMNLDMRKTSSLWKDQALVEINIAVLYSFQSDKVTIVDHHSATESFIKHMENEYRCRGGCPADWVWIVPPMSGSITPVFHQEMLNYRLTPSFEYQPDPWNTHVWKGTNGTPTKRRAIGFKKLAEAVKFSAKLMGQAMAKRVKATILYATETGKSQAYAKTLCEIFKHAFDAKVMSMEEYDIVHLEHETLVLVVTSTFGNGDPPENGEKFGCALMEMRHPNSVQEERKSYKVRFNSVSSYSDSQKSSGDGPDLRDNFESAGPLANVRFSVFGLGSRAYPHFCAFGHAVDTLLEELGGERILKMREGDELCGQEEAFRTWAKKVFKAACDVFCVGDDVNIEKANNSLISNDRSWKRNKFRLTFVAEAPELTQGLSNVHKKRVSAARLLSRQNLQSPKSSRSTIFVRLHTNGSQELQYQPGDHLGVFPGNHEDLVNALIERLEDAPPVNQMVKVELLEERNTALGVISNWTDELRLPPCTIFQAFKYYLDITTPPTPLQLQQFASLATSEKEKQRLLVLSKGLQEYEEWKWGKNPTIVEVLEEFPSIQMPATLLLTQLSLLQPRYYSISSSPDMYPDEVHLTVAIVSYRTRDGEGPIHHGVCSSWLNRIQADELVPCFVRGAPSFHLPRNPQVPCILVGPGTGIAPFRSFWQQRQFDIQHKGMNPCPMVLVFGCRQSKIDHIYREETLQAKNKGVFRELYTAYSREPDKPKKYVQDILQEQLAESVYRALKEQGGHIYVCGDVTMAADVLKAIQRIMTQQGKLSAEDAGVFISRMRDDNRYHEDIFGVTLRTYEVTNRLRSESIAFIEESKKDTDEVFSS
Summary of the method: (§2)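 HEK293 cells transfected for 4 h at 37 °C with human nNOS (10 μg) or human eNOS (15 μg) plasmid (Fugene 6, 3:1). Cells replated at 5e5 cells/mL and dosed with compound at once; SEITU (100 μM final) as positive control. After 24 h, cells activated with A23187 (83 nM final) for eNOS or ionomycin (30 μM final) for nNOS. NO read 18 h later as nitrite-DAN fluorescence.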

Nitric oxide synthase 3 = target: T2, Nitric oxide synthase 3 (Homo sapiens, UniProt P29474); assay: Inhibition of human eNOS expressed in HEK293 cells assessed as inhibition A23187 induced nitric oxide production incubated for 24 hrs measured after 18 hrs of […] challenge using 2,3-diaminonaphthalene by fluorescence assay; assay type: cell-based; summary of the method: as §2
T2 sequence (P29474 whole entry): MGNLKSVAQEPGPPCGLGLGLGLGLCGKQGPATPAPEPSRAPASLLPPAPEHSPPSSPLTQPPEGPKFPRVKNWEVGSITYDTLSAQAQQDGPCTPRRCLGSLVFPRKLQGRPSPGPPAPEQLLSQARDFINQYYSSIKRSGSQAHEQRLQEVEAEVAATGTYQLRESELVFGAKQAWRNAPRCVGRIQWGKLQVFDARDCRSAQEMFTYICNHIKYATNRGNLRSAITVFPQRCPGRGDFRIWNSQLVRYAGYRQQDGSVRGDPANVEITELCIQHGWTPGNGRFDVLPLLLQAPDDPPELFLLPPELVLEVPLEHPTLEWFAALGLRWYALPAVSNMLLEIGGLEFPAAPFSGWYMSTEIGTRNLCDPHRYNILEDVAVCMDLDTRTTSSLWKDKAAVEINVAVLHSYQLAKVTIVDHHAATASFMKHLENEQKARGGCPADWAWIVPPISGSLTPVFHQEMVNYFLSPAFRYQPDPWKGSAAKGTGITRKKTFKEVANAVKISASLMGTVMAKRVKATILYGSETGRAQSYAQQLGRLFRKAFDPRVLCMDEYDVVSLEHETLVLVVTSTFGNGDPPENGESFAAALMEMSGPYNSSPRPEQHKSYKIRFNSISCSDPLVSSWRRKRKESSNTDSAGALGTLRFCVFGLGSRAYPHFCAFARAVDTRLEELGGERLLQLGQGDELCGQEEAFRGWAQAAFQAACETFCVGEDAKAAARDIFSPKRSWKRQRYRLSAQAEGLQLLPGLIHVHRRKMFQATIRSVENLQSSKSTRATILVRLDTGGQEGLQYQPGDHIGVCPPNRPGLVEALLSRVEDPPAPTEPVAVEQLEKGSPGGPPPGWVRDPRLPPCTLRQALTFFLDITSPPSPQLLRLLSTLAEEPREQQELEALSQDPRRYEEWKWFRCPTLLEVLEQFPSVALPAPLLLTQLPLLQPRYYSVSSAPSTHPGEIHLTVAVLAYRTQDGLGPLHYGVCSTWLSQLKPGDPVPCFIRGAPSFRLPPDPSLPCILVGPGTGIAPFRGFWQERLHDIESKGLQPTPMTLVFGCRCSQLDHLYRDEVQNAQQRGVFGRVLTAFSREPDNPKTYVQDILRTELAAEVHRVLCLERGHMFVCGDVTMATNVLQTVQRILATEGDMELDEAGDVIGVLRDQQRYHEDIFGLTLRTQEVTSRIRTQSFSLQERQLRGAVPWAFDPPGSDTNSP

Liver = assay: Half life in mouse liver microsomes assessed as formation of oxidation product and glucuronide conjugate; assay type: ADME, Microsome
Summary of the method: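 Mouse liver microsomes run under combined phase I oxidation and phase II glucuronide conjugation; half-life reported in minutes.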

Homo sapiens [6] = organism: Homo sapiens; assay: Ratio of IC50 for human eNOS to EC50 for human iNOS
Homo sapiens [7] = organism: Homo sapiens; assay: Ratio of IC50 for human nNOS to EC50 for human iNOS
[8] = target: T3, Nitric oxide synthase, inducible (Mus musculus, UniProt P29477); assay: Inhibition of mouse iNOS expressed in HEK293 cells assessed as inhibition of nitric oxide production after 18 hrs using 2,3-diaminonaphthalene by fluorescence assay; assay type: cell-based; summary of the method: as §1
T3 sequence (P29477 whole entry): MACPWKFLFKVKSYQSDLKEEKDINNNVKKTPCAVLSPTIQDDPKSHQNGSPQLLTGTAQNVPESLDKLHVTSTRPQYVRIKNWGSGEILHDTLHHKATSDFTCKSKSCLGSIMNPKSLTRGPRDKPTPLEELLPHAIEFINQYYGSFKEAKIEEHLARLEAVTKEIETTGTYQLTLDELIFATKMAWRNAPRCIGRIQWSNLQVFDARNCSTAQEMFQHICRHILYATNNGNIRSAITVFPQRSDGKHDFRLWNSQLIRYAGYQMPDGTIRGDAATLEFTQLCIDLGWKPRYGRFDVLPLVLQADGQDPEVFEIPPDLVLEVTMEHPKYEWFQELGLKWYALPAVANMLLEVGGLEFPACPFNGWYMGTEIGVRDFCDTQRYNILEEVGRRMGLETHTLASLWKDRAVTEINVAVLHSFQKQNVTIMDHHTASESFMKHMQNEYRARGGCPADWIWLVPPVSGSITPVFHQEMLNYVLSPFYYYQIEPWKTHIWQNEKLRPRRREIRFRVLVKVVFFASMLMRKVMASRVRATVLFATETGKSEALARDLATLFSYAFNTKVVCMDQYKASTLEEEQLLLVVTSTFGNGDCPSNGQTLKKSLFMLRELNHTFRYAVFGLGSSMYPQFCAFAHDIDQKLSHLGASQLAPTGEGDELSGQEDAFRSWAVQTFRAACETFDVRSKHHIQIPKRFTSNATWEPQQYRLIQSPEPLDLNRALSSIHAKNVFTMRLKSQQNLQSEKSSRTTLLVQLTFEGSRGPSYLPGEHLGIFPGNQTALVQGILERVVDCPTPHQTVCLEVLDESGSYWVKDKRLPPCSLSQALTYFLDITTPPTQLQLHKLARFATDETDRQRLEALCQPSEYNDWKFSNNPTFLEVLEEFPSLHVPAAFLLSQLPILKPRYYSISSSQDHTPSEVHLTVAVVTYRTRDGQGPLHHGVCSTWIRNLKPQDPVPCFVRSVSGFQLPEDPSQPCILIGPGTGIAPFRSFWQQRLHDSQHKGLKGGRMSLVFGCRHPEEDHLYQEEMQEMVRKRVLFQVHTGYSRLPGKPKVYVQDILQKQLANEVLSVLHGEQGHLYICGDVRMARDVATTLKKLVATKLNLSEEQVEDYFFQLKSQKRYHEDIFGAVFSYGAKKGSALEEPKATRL

Mus musculus = assay: Inhibition of LPS-induced iNOS activation in BALB/c mouse assessed as plasma nitrate levels administered via oral gavage before LPS challenge measured after 6 to 8 hrs using 2,3-diaminonaphthalene by fluorescence assay; assay type: functional
Summary of the method: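 Male BALB/c mice dosed by oral gavage (90% PEG/5% Tween 80/5% PVP + 0.5% w/v CMC) immediately before LPS (10 mg/kg ip in 0.9% NaCl). Mice killed at 6 h. EDTA plasma analysed for nitrate and drug levels; nitrite measured by DAN fluorescence.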

[9] = target: T4, Nitric oxide synthase 3 (Homo sapiens) (UniProt P29474); assay: Inhibition of human eNOS expressed in HEK293 cells assessed as inhibition A23187 induced nitric oxide production at 100 uM incubated for 24 hrs measured after 18 hrs of […] challenge using 2,3-diaminonaphthalene by fluorescence assay; assay type: cell-based
T4 sequence (whole entry): T2 sequence (P29474 whole entry)

Nitric oxide synthase 1 [10] = target: T1, Nitric oxide synthase 1; assay: Inhibition of human nNOS expressed in HEK293 cells assessed as inhibition ionomycin induced nitric oxide production at 10 uM incubated for 24 hrs measured after 18 hrs of ionomycin challenge using 2,3-diaminonaphthalene by fluorescence assay; assay type: cell-based
[11] = Plasma clearance in rhesus monkey at 3 mg/kg, iv and 10 mg/kg, po; assay type: ADME, organism-based, Macaca mulatta
Summary of the method: (§3)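 Rhesus pharmacokinetics: 3 mg/kg iv and 10 mg/kg po, HCl salt. Clp, t1/2, Vdss, Cmax, AUC, oral t1/2 and %F reported.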

[12] = Half life in rhesus monkey at 3 mg/kg, iv and 10 mg/kg, po; assay type: ADME, organism-based, Macaca mulatta; details: in vivo; summary of the method: as §3
[13] = Volume of distribution at steady state in rhesus monkey at 3 mg/kg, iv and 10 mg/kg, po; assay type: ADME, organism-based, Macaca mulatta; details: in vivo, read-out: Vdss; summary of the method: as §3
[14] = Cmax in rhesus monkey at 3 mg/kg, iv and 10 mg/kg, po; assay type: ADME, organism-based, Macaca mulatta; details: in vivo; summary of the method: as §3
[15] = AUC in rhesus monkey at 3 mg/kg, iv and 10 mg/kg, po; assay type: ADME, organism-based, Macaca mulatta; details: plasma; summary of the method: as §3
[16] = Half life in rhesus monkey at 10 mg/kg, po; assay type: ADME, organism-based, Macaca mulatta; design: dose 10 mg/kg, route oral; details: in vivo
[17] = Bioavailability in rhesus monkey at 3 mg/kg, iv and 10 mg/kg, po; assay type: ADME, organism-based, Macaca mulatta; details: in vivo; summary of the method: as §3

Row | Structure (SMILES) | Cmax [1] | AUC [2] | half-life [3] | EC50 [4] | EC50 (Nitric oxide synthase 1 [5]) | EC50 (Nitric oxide synthase 3) | t1/2 (Liver) | Ratio EC50 (Homo sapiens [6]) | Ratio EC50 (Homo sapiens [7]) | EC50 [8] | ED50 (Mus musculus) | inhibition [9] | inhibition (Nitric oxide synthase 1 [10]) | clearance [11] | half-life [12] | Vd [13] | Cmax [14] | AUC [15] | half-life [16] | bioavailability [17]
1 | O=c1cc(Cn2c(C3CCC3)nc3ccccc32)c2ccc(F)c(F)c2[nH]1 | 5700 ng/mL | 10000 ng·h/mL | 1.4 h | 0.26 µM | 0.32 µM | 5.9 µM | > 2 h | 23 | 1.2 | 2.1 µM | 4 mg/kg | – | – | – | – | – | – | – | – | –
2 | O=c1cc(Cn2c(-c3cncs3)nc3ccccc32)c2ccc(F)c(F)c2[nH]1 | – | – | – | 8.6 µM | > 10 µM | > 100 µM | 0.717 h | > 12 | > 12 | – | – | < 50% | < 50% | – | – | – | – | – | – | –
3 | Cl.O=c1cc(Cn2c(C3CCC3)nc3nccnc32)c2cccc(F)c2[nH]1 | – | – | – | – | – | – | – | – | – | – | – | – | – | 4.3 mL/min/kg | 6.8 h | 1.2 L/kg | 1800 ng/mL | 23000 ng·h/mL | 10 h | 93%
4 | O=c1cc(Cn2c(CC3CCCC3)nc3ccccc32)c2ccc(F)c(F)c2[nH]1 | – | – | – | 1.77 µM | > 10 µM | > 100 µM | > 2 h | > 56 | > 6 | – | – | < 50% | < 50% | – | – | – | – | – | – | –
5 | Cl.O=c1cc(Cn2c(C3CCC3)nc3nccnc32)c2ccc(F)c(F)c2[nH]1 | – | – | – | – | – | – | – | – | – | – | – | – | – | 6 mL/min/kg | 13 h | 3 L/kg | 3300 ng/mL | 18000 ng·h/mL | 9 h | 63%
